Source: ChEMBL document CHEMBL1811853, “Design and evaluation of 3-aminopyrazolopyridinone kinase inhibitors inspired by the natural product indirubin” (Bioorg Med Chem, 2011)

Experiments:
[1] = biological target: T1, Aurora kinase A (Homo sapiens) (UniProt O14965); assay: Inhibition of AurA at 30 uM by microfluidic mobility shift assay
T1 sequence (whole entry): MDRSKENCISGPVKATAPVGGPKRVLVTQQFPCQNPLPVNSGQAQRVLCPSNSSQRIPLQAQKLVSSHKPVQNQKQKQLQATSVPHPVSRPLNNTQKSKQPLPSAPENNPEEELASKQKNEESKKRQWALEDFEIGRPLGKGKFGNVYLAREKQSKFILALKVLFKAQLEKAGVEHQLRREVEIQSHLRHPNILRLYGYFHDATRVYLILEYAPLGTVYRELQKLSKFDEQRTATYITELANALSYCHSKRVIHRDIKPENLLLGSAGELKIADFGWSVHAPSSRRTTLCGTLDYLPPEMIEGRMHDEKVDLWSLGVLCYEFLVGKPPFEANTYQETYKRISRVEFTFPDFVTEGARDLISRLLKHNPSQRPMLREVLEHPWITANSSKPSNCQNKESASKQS
In short: (§1)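 Single-concentration screen, singlicate, 30 uM final (diluted from 1 mM DMSO solutions), fluorescently tagged peptide substrate appropriate to each kinase, ATP at apparent Km for each protein. Phosphorylated and unphosphorylated peptides separated electrophoretically; conversion is the phosphorylated peak area over the sum of both peaks. No-inhibitor and no-ATP controls; H89 reference on each plate.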

[2] = biological target: T2, Protein kinase C zeta type (Homo sapiens) (UniProt Q05513); assay: Inhibition of PKCz at 30 uM by microfluidic mobility shift assay; in short: as §1
T2 sequence (whole entry): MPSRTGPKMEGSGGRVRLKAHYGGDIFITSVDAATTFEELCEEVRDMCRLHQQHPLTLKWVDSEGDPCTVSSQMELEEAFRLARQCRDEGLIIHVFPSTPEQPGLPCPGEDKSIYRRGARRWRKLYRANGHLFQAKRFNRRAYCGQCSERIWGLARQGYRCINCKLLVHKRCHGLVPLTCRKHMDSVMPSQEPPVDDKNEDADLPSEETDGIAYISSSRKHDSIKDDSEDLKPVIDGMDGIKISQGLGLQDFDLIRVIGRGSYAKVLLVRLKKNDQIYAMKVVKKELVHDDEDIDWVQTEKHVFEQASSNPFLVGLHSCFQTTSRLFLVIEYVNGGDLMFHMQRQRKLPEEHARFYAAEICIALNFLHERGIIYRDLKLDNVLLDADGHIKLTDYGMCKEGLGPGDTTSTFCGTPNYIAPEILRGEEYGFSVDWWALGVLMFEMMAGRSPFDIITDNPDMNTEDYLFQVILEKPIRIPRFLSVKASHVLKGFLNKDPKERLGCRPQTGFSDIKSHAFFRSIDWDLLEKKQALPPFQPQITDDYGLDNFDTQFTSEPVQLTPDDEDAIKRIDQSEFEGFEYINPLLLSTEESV

[3] = biological target: T3, Serine/threonine-protein kinase D2 (Homo sapiens) (UniProt Q9BZL6); assay: Inhibition of PKD2 at 30 uM by microfluidic mobility shift assay; in short: as §1
T3 sequence (whole entry): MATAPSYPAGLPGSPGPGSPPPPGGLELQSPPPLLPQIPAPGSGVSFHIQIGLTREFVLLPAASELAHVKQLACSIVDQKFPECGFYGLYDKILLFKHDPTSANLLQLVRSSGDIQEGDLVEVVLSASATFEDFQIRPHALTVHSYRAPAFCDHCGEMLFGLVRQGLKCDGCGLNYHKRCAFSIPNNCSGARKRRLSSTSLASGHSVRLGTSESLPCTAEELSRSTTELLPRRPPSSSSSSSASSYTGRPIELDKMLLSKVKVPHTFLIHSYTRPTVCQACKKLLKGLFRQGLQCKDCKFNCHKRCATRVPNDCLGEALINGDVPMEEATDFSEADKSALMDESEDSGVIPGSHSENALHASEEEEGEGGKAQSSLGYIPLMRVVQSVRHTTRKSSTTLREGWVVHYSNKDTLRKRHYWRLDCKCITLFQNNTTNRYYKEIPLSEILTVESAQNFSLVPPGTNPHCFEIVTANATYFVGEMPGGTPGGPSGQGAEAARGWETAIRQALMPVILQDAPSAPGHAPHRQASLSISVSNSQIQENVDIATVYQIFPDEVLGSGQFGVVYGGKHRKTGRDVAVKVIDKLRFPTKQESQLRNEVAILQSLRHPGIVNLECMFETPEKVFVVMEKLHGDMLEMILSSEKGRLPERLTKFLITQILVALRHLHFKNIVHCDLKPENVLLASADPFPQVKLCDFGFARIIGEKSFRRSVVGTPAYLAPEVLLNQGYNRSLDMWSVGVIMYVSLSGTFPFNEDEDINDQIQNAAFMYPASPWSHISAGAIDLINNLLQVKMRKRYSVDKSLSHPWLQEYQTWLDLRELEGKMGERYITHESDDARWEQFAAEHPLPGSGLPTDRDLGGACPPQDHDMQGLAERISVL

[4] = biological target: T4, Serine/threonine-protein kinase Chk1 (Homo sapiens) (UniProt O14757); assay: Inhibition of CHK1 at 30 uM by microfluidic mobility shift assay; in short: as §1
T4 sequence (whole entry): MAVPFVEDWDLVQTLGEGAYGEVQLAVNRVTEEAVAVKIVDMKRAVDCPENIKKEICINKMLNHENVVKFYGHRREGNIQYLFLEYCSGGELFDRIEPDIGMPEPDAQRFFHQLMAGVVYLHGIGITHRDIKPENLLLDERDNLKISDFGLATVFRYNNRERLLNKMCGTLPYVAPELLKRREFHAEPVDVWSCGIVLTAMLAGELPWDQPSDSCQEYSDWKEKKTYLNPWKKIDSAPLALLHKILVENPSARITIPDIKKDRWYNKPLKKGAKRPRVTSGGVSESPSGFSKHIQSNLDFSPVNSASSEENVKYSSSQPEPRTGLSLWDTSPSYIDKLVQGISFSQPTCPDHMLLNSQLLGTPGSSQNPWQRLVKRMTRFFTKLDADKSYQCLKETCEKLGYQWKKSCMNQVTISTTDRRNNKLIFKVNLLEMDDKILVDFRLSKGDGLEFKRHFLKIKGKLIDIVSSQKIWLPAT

[5] = biological target: Tyrosine-protein kinase ABL1 (Homo sapiens, UniProt P00519); assay: Inhibition of ABL at 30 uM by microfluidic mobility shift assay; in short: as §1
Chain of Tyrosine-protein kinase ABL1 (P00519 whole entry): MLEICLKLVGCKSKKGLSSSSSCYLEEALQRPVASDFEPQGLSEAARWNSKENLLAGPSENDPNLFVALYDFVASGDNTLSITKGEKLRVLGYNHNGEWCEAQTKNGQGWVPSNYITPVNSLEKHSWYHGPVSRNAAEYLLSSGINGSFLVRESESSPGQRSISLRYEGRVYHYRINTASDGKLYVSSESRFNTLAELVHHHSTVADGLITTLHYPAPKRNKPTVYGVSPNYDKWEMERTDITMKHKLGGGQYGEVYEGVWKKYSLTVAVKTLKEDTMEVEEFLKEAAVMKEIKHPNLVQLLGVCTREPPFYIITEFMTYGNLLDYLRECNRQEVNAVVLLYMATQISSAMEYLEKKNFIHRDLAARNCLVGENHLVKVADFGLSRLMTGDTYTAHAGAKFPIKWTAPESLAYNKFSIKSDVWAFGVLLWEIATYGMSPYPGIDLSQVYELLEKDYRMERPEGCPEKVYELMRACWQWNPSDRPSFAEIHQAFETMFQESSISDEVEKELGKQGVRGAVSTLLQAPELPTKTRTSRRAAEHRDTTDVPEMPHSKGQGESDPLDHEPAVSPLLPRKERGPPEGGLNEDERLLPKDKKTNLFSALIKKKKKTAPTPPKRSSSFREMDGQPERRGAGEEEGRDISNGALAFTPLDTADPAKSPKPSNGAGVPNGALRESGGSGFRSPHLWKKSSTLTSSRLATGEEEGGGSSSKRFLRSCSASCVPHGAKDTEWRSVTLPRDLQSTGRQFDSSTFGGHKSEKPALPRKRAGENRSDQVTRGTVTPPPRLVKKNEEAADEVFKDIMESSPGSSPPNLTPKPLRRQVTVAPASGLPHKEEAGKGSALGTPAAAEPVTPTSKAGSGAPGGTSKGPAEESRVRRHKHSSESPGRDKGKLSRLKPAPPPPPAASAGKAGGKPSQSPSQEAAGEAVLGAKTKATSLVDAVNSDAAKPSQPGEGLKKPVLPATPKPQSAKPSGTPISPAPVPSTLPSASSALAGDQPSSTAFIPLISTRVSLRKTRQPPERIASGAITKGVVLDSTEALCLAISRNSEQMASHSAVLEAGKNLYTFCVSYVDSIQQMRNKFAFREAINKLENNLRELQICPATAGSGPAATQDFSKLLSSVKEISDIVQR

[6] = biological target: Proto-oncogene tyrosine-protein kinase Src (Homo sapiens, UniProt P12931); assay: Inhibition of SRC at 30 uM by microfluidic mobility shift assay; in short: as §1
[7] = biological target: Insulin receptor (Homo sapiens) (UniProt P06213); assay: Inhibition of INSR at 30 uM by microfluidic mobility shift assay; in short: as §1
Chain of Insulin receptor (Homo sapiens) (P06213 28-758 limits assumed): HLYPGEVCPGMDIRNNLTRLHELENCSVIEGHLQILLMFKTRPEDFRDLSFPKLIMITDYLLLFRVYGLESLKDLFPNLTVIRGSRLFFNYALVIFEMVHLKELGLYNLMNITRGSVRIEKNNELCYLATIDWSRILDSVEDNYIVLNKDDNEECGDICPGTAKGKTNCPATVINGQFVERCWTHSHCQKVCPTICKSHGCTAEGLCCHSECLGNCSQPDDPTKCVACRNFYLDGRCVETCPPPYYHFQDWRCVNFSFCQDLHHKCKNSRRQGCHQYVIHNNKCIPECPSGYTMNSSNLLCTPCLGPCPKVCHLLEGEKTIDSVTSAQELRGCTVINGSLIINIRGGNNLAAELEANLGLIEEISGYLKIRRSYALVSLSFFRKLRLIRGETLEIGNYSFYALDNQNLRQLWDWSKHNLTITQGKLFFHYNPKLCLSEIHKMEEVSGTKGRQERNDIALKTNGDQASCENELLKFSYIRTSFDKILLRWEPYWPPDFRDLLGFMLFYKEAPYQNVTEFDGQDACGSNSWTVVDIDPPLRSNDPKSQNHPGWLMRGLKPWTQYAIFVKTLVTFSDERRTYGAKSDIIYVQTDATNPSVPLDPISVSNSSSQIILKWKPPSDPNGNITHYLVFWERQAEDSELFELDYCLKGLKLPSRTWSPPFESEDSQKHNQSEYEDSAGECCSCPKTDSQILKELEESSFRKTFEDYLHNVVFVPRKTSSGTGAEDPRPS
Chain of Insulin receptor (Homo sapiens) (P06213 763-1382 limits assumed): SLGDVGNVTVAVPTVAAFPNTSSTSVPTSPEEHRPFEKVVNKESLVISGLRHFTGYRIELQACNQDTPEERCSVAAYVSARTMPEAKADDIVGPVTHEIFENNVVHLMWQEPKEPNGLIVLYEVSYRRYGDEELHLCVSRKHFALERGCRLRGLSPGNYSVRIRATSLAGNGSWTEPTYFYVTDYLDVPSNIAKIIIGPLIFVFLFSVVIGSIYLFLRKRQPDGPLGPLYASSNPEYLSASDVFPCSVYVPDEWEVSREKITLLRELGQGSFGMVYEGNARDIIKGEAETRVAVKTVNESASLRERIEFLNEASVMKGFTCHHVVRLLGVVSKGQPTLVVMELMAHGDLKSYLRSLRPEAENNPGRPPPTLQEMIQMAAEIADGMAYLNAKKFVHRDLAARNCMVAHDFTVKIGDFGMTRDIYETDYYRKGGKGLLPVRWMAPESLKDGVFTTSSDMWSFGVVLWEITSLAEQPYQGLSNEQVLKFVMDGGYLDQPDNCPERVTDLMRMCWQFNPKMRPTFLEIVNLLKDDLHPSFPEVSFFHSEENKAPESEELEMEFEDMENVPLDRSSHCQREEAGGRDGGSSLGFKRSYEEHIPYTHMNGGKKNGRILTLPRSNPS

[8] = biological target: Mitogen-activated protein kinase 14 (Homo sapiens, UniProt Q16539); assay: Inhibition of p38alpha at 30 uM by microfluidic mobility shift assay; in short: as §1
Chain of Mitogen-activated protein kinase 14 (Q16539 whole entry): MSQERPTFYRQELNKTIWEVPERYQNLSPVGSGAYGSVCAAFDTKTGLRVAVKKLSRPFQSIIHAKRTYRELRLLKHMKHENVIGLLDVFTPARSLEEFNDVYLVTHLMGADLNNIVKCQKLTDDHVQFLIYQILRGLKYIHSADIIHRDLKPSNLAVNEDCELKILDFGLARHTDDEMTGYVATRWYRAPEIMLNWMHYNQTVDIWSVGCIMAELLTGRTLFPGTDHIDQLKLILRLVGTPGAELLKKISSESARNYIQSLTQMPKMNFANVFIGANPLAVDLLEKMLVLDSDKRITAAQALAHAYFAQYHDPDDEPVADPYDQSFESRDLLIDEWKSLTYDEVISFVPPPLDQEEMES

[9] = biological target: RAC-alpha serine/threonine-protein kinase (Homo sapiens) (UniProt P31749); assay: Inhibition of AKT1 at 30 uM by microfluidic mobility shift assay; in short: as §1
Chain of RAC-alpha serine/threonine-protein kinase (Homo sapiens) (P31749 whole entry): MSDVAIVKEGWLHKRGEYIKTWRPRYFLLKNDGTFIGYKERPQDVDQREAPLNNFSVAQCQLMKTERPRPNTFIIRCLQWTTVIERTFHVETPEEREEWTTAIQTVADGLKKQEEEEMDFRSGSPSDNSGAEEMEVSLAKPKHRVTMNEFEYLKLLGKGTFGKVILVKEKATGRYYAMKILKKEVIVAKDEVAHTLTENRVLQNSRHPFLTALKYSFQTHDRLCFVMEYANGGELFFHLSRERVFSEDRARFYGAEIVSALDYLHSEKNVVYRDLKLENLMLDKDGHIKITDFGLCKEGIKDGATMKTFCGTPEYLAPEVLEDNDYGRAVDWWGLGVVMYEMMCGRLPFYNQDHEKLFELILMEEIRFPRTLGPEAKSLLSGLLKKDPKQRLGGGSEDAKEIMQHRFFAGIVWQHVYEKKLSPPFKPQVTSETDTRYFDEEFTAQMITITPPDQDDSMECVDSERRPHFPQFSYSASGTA

[10] = biological target: Ribosomal protein S6 kinase alpha-5 (Homo sapiens) (UniProt O75582); assay: Inhibition of MSK1 at 30 uM by microfluidic mobility shift assay; in short: as §1
Chain of Ribosomal protein S6 kinase alpha-5 (Homo sapiens) (O75582 whole entry, looked up): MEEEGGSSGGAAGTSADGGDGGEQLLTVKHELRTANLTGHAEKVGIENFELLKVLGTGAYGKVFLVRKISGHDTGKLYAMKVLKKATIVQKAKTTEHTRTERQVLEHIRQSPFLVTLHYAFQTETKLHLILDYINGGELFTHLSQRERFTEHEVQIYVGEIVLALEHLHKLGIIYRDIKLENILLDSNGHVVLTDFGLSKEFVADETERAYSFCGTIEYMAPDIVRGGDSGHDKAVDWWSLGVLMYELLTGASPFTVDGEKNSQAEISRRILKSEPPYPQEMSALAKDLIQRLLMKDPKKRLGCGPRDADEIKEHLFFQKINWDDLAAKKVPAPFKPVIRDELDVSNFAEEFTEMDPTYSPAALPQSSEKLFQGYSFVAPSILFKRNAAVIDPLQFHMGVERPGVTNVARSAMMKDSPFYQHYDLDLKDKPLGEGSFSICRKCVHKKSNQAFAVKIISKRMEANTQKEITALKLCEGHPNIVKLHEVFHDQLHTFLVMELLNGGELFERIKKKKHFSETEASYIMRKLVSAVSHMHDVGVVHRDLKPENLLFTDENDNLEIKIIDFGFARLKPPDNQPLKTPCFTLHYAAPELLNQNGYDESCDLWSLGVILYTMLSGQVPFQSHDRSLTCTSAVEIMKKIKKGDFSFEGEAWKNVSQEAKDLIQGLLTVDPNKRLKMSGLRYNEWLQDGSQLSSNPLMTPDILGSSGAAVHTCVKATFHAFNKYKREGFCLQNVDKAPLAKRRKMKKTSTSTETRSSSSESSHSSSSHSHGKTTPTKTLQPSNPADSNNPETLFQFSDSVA

[11] = biological target: Ribosomal protein S6 kinase alpha-1 (Homo sapiens) (UniProt Q15418); assay: Inhibition of RSK1 at 30 uM by microfluidic mobility shift assay; in short: as §1
Chain of Ribosomal protein S6 kinase alpha-1 (Homo sapiens) (Q15418 whole entry): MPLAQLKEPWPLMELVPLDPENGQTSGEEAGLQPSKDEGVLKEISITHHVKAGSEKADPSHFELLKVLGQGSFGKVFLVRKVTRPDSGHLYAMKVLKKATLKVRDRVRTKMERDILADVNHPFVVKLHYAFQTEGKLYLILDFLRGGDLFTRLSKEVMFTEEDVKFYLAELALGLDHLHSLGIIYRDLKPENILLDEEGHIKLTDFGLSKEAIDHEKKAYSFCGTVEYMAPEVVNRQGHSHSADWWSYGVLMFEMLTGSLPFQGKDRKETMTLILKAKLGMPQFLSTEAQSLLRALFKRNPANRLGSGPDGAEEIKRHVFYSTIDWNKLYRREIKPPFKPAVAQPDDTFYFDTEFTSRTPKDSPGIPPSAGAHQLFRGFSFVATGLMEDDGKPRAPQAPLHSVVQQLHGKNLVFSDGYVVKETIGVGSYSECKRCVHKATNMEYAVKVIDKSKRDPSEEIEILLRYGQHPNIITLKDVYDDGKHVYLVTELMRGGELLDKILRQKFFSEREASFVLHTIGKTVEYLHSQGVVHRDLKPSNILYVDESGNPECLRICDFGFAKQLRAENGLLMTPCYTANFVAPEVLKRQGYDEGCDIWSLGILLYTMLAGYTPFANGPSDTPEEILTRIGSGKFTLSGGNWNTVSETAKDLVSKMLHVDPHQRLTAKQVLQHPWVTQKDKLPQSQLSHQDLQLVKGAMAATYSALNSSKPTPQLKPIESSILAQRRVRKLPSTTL

Row | Structure (SMILES) | inhibition [1] | inhibition [2] | inhibition [3] | inhibition [4] | inhibition [5] | inhibition [6] | inhibition [7] | inhibition [8] | inhibition [9] | inhibition [10] | inhibition [11]
1 | Cc1cc2c(c(NC(=O)Nc3ccccc3)nn2C)c(=O)[nH]1 | 10% | 19% | -4% | 5% | 15% | 17% | -5% | 7% | 4% | 0% | –
2 | Cc1cc2c(c(N)nn2C)c(=O)[nH]1 | 4% | 0% | 5% | -8% | 0% | 9% | 3% | 6% | 11% | 4% | 2%
3 | CC(C)(C)c1cc2nn(-c3ccccc3)c(N)c2c(=O)[nH]1 | 9% | -1% | 15% | 11% | 13% | 7% | 4% | 85% | 7% | -1% | 5%
4 | Cn1nc2c3c(nc(-c4ccccc4)cc31)NCC(=O)N2 | 20% | 5% | 17% | 6% | 4% | 22% | 2% | 6% | 10% | 0% | 0%
5 | COc1ccc(S(=O)(=O)Nc2nn(C)c3cc(C)[nH]c(=O)c23)c(OC)c1 | -9% | 21% | 14% | 0% | 3% | 2% | 2% | -4% | 10% | 3% | -2%
6 | COCCNc1nc(-c2ccccc2)cc2c1c(N)nn2C | 10% | 20% | 1% | 7% | -7% | 3% | 1% | 2% | 8% | 0% | -3%
7 | Cn1nc(N)c2c(=O)[nH]c(-c3ccccn3)cc21 | 7% | 0% | 17% | 34% | 27% | 18% | 16% | 1% | 7% | -4% | 9%
8 | COc1ccc(-c2cc3nn(-c4ccccc4)c(N)c3c(=O)[nH]2)cc1 | 10% | 0% | 28% | 5% | 89% | 89% | 0% | 38% | 16% | 6% | 4%
9 | CN1CCN(c2ccc(-c3cc4[nH]nc(N)c4c(=O)[nH]3)cc2)CC1 | 51% | 35% | 15% | 54% | 86% | 85% | 17% | 7% | 9% | 83% | 26%
10 | Nc1c2c(=O)[nH]c(-c3ccccn3)cc2nn1-c1ccccc1 | 30% | 3% | 15% | 7% | 95% | 98% | 4% | 32% | 4% | 4% | 6%
11 | Cc1cc2c(c(N)nn2C)c(N2CC[C@H](O)C2)n1 | 0% | 19% | 8% | 7% | -4% | 3% | -2% | 0% | 7% | 4% | -5%
12 | COc1ccc(-c2cc3[nH]nc(N)c3c(=O)[nH]2)cc1 | 49% | 7% | 28% | 14% | 55% | 59% | 6% | 0% | 21% | 62% | 7%
13 | COc1cccc(-c2cc3[nH]nc(N)c3c(=O)[nH]2)c1 | 49% | -1% | 17% | 13% | 44% | 62% | 20% | 10% | 4% | 49% | 20%
14 | Cn1nc(N)c2c(=O)[nH]c(-c3ccccc3)cc21 | 14% | 6% | 14% | 25% | 26% | 32% | 2% | 7% | 8% | 9% | 8%
15 | Cc1nc(N)c2c(=O)[nH]c(C)cc2n1 | 3% | 3% | 6% | 9% | 18% | 9% | 3% | 2% | -2% | 0% | –
